ChEMBL document CHEMBL3046803, “Synthesis and insecticidal activities of novel anthranilic diamides containing acylthiourea and acylurea” (2012)
In brackets after ≈: the same amount, converted by molar mass. Activity calls are given as the source filed them. The calls are words filed in the database; no cut-off is given here.

Assays:
Mythimna separata [1] = test: Insecticidal activity against Mythimna separata (Oriental armyworm) fourth-instar larvae infected Zea mays leaves assessed as larvicidal activity at 200 mg/L measured 2 days post dose; format: functional
Summary of the method: (§1)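 Foliar application test: individual corn (Tangyu 10) leaves were placed on moistened filter paper in Petri dishes.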

Mythimna separata [2] = test: Insecticidal activity against Mythimna separata (Oriental armyworm) fourth-instar larvae infected Zea mays leaves assessed as larvicidal activity at 100 mg/L measured 2 days post dose; format: functional; summary of the method: as §1
Culex pipiens pallens [3] = test: Insecticidal activity against Culex pipiens pallens (mosquito) fourth-instar larvae assessed as larvicidal activity at 2 mg/L measured 3 days post dose; format: functional
Summary of the method: (§2)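 Mosquito larvicidal test: compounds were dissolved in acetone and diluted with distilled water to the test concentrations.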

Plutella xylostella [4] = test: Insecticidal activity against Plutella xylostella (diamondback moth) s-instar larvae infected in fresh cabbage leaves assessed as larvicidal activity at 0.1 mg/L measured 2 days post dose; format: functional
Summary of the method: (§3)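 Leaf-dip (spray) test: a 200 mg/L stock in DMF was diluted with distilled water. Cabbage leaf disks (6 × 2 cm) were sprayed for 3 s, dried, and placed individually in glass tubes. Each disk received 30 second-instar larvae. Mortality was scored at 2 days; triplicate.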

Mythimna separata [5] = test: Insecticidal activity against Mythimna separata (Oriental armyworm) fourth-instar larvae infected Zea mays leaves assessed as larvicidal activity at 5 mg/L measured 2 days post dose; format: functional; summary of the method: as §1
Mythimna separata [6] = test: Insecticidal activity against Mythimna separata (Oriental armyworm) fourth-instar larvae infected Zea mays leaves assessed as larvicidal activity at 20 mg/L measured 2 days post dose; format: functional; summary of the method: as §1
Plutella xylostella [7] = test: Insecticidal activity against Plutella xylostella (diamondback moth) s-instar larvae infected in fresh cabbage leaves assessed as larvicidal activity measured 2 days post dose; format: functional; conditions: 48 h; summary of the method: as §3
Mythimna separata [8] = test: Insecticidal activity against Mythimna separata (Oriental armyworm) fourth-instar larvae infected Zea mays leaves assessed as larvicidal activity at 50 mg/L measured 2 days post dose; format: functional; summary of the method: as §1
Plutella xylostella [9] = test: Insecticidal activity against Plutella xylostella (diamondback moth) s-instar larvae infected in fresh cabbage leaves assessed as larvicidal activity at 0.01 mg/L measured 2 days post dose; format: functional; summary of the method: as §3
Plutella xylostella [10] = test: Insecticidal activity against Plutella xylostella (diamondback moth) s-instar larvae infected in fresh cabbage leaves assessed as larvicidal activity at 1 mg/L measured 2 days post dose; format: functional; summary of the method: as §3
Plutella xylostella [11] = test: Insecticidal activity against Plutella xylostella (diamondback moth) s-instar larvae infected in fresh cabbage leaves assessed as larvicidal activity at 0.001 mg/L measured 2 days post dose; format: functional; summary of the method: as §3
Mythimna separata [12] = test: Insecticidal activity against Mythimna separata (Oriental armyworm) fourth-instar larvae infected Zea mays leaves assessed as larvicidal activity at 10 mg/L measured 2 days post dose; format: functional; summary of the method: as §1
Plutella xylostella [13] = test: Insecticidal activity against Plutella xylostella (diamondback moth) s-instar larvae infected in fresh cabbage leaves assessed as larvicidal activity at 20 mg/L measured 2 days post dose; format: functional; summary of the method: as §3
Culex pipiens pallens [14] = test: Insecticidal activity against Culex pipiens pallens (mosquito) fourth-instar larvae assessed as larvicidal activity at 0.5 mg/L measured 3 days post dose; format: functional; summary of the method: as §2
Culex pipiens pallens [15] = test: Insecticidal activity against Culex pipiens pallens (mosquito) fourth-instar larvae assessed as larvicidal activity at 1 mg/L measured 3 days post dose; format: functional; summary of the method: as §2
[16] = biological target: Voltage-dependent L-type calcium channel, putative (Pediculus humanus subsp. corporis) (UniProt E0VY79); test: Inhibition of voltage-dependent L-type calcium channel in Spodoptera exigua neurons assessed as peak calcium current at 0.1 mM measured 8 min post dose by electrophysiology method (reference value: 90.85 +/- 0.65%); set-up: scale not given: the % may be the effect or the level left
[17] = biological target: Voltage-dependent L-type calcium channel, putative (Pediculus humanus subsp. corporis) (UniProt E0VY79); test: Inhibition of voltage-dependent L-type calcium channel in Spodoptera exigua neurons assessed as peak calcium current at 0.1 mM measured 5 min post dose by electrophysiology method (reference value: 98.06 +/- 1.01%); set-up: scale not given: the % may be the effect or the level left
[18] = biological target: Voltage-dependent L-type calcium channel, putative (Pediculus humanus subsp. corporis) (UniProt E0VY79); test: Inhibition of voltage-dependent L-type calcium channel in Spodoptera exigua neurons assessed as peak calcium current at 0.1 mM measured 4 min post dose by electrophysiology method (reference value: 99.66 +/- 1.64%); set-up: scale not given: the % may be the effect or the level left
[19] = biological target: Voltage-dependent L-type calcium channel, putative (Pediculus humanus subsp. corporis) (UniProt E0VY79); test: Inhibition of voltage-dependent L-type calcium channel in Spodoptera exigua neurons assessed as peak calcium current at 0.1 mM measured 3 min post dose by electrophysiology method (reference value: 101.76 +/- 2.7%); set-up: scale not given: the % may be the effect or the level left
[20] = biological target: Voltage-dependent L-type calcium channel, putative (Pediculus humanus subsp. corporis) (UniProt E0VY79); test: Inhibition of voltage-dependent L-type calcium channel in Spodoptera exigua neurons assessed as peak calcium current at 0.1 mM measured 2 min post dose by electrophysiology method (reference value: 102.75 +/- 2.45%); set-up: scale not given: the % may be the effect or the level left
[21] = biological target: Voltage-dependent L-type calcium channel, putative (Pediculus humanus subsp. corporis) (UniProt E0VY79); test: Inhibition of voltage-dependent L-type calcium channel in Spodoptera exigua neurons assessed as peak calcium current at 0.1 mM measured 10 min post dose by electrophysiology method (reference value: 85.44 +/- 1.14%); set-up: scale not given: the % may be the effect or the level left
[22] = biological target: Voltage-dependent L-type calcium channel, putative (Pediculus humanus subsp. corporis) (UniProt E0VY79); test: Inhibition of voltage-dependent L-type calcium channel in Spodoptera exigua neurons assessed as peak intracellular calcium level at 1000 mg/L measured 10 min post dose by calcium-imaging technique relative to initial untreated control; format: cell-based; set-up: scale not given: the % may be the effect or the level left
Summary of the method: (§4)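 S. exigua neurons were rinsed in physiological saline (pH 6.9). They were dye-loaded in the dark at 28 °C, either with 10 μM fluo-3-AM for 45 min in standard saline or with 5 μM fluo-5N for 5 h in EGTA Ca-free saline, then rinsed twice. [Ca²⁺]i was imaged on an inverted fluorescence microscope (40× oil, 488/530 nm) over 10 min. F/F₀ is relative to resting baseline; ≥6 repeats; mean ± SD.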

[23] = biological target: Voltage-dependent L-type calcium channel, putative (Pediculus humanus subsp. corporis) (UniProt E0VY79); test: Inhibition of voltage-dependent L-type calcium channel in Spodoptera exigua neurons assessed as peak calcium current at 0.1 mM measured 1 min post dose by electrophysiology method (reference value: 104.47 +/- 2.33%); set-up: scale not given: the % may be the effect or the level left
[24] = biological target: Voltage-dependent L-type calcium channel, putative (Pediculus humanus subsp. corporis) (UniProt E0VY79); test: Inhibition of voltage-dependent L-type calcium channel in Spodoptera exigua neurons assessed as increase in intracellular calcium level at 1000 mg/L measured 10 min post dose by calcium-imaging technique; format: cell-based; summary of the method: as §4
[25] = biological target: Voltage-dependent L-type calcium channel, putative (Pediculus humanus subsp. corporis) (UniProt E0VY79); test: Inhibition of voltage-dependent L-type calcium channel in Spodoptera exigua neurons assessed as change in […] calcium level at 1000 mg/L measured 10 min post dose by calcium-imaging technique; summary of the method: as §4

Voltage-dependent L-type calcium channel, putative (Pediculus humanus subsp. corporis), sequence (E0VY79 as listed by the source): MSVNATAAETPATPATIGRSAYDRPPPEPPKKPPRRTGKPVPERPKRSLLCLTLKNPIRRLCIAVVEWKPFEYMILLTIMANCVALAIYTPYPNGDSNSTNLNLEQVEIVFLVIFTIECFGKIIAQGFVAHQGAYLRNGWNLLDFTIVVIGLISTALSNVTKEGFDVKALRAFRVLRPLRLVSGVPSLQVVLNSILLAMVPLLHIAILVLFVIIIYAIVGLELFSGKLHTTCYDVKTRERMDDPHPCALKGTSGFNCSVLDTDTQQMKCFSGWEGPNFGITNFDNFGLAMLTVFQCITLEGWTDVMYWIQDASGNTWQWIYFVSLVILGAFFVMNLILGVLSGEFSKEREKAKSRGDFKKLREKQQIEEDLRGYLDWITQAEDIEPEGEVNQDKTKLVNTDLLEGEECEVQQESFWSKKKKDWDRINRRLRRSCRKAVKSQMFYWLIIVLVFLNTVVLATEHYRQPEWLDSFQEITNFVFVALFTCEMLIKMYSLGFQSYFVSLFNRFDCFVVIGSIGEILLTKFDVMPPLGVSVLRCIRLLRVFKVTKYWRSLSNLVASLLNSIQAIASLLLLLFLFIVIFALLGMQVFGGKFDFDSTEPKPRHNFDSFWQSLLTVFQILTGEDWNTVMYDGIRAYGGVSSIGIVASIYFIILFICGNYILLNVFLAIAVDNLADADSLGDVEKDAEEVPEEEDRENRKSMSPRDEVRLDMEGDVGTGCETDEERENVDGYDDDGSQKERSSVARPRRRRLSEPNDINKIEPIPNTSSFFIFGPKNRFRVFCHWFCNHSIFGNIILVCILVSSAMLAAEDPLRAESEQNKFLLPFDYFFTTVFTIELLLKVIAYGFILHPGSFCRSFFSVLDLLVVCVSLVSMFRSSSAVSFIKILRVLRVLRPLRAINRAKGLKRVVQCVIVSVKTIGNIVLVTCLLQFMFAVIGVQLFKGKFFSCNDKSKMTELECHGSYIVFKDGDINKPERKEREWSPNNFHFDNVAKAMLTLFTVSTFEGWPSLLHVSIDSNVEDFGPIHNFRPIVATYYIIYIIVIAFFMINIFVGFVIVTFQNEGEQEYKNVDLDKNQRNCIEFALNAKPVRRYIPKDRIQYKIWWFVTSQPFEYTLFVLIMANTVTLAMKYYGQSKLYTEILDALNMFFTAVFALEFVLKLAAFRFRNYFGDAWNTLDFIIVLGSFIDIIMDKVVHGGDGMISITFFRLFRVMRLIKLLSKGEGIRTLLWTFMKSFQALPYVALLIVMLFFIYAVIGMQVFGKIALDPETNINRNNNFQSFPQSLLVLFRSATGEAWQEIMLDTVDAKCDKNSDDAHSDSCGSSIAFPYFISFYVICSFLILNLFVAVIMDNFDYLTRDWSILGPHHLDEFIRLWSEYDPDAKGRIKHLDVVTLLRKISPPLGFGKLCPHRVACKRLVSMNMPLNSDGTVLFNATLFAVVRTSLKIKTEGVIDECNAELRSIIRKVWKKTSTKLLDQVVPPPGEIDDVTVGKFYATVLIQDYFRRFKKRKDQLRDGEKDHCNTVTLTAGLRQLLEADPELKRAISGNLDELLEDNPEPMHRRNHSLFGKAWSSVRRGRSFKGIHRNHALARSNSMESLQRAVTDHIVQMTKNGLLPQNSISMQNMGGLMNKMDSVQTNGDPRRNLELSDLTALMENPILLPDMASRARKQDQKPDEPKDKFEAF

SMILES	Activity (Mythimna separata [1])	Activity (Mythimna separata [2])	Activity (Culex pipiens pallens [3])	Activity (Mythimna separata [5])	Activity (Mythimna separata [6])	Activity (Mythimna separata [8])	Activity (Mythimna separata [12])	also measured
CNC(=O)c1cc(Cl)cc(C)c1NC(=O)NC(=O)c1cc(C(F)(F)F)nn1-c1ncccc1Cl	100%	20%						
Cc1cc(Cl)cc(C(=O)NC2CCCCC2)c1NC(=S)NC(=O)c1cc(Br)nn1-c1ncccc1Cl	0%		40%					
Cc1cc(Cl)cc(C(=O)NC2CC2)c1NC(=S)NC(=O)c1cc(C(F)(F)F)nn1-c1ncccc1Cl	100%	100%		30%	100%	100%	100%	Activity (Plutella xylostella [4]): 100%; LC50 (Plutella xylostella [7]): 0.25 ng/mL (≈ 0.449 nM); Activity (Plutella xylostella [9]): 100%; Activity (Plutella xylostella [10]): 100%; Activity (Plutella xylostella [11]): 71%; Activity (Plutella xylostella [13]): 100%
Cc1cc(Cl)cc(C(=O)NC(C)(C)C)c1NC(=S)NC(=O)c1cc(Br)nn1-c1ncccc1Cl	100%	100%	100%	40%	100%	100%	100%	Activity (Culex pipiens pallens [14]): 30%; Activity (Culex pipiens pallens [15]): 90%
O=C(NC(=O)c1cc(C(F)(F)F)nn1-c1ncccc1Cl)Nc1ccc(Cl)cc1C(=O)NC1CC1	30%							
Cc1cccc(C(=O)NC(C)C)c1NC(=S)NC(=O)c1cc(Cl)nn1-c1ncccc1Cl	100%	100%	20%	0%	100%	100%	100%	
Cc1cc(Br)cc(C(=O)NC2CC2)c1NC(=O)NC(=O)c1cc(C(F)(F)F)nn1-c1ncccc1Cl	100%	0%						
Cc1cc(Cl)cc(C(=O)NC2CC2)c1NC(=O)NC(=O)c1cc(C(F)(F)F)nn1-c1ncccc1Cl	20%							
Cc1cccc(C(=O)NCCC(C)C)c1NC(=S)NC(=O)c1cc(Cl)nn1-c1ncccc1Cl	60%		10%					
CCCNC(=O)c1cc(Cl)ccc1NC(=O)NC(=O)c1cc(C(F)(F)F)nn1-c1ncccc1Cl	0%							
CNC(=O)c1cc(Cl)cc(C)c1NC(=S)NC(=O)c1cc(Cl)nn1-c1ncccc1Cl	100%	100%	70%		100%	100%	40%	Activity (Culex pipiens pallens [15]): 30%
CCNC(=O)c1cc(Cl)cc(C)c1NC(=S)NC(=O)c1cc(C(F)(F)F)nn1-c1ncccc1Cl	100%	100%		0%	100%	100%	100%	Activity (Plutella xylostella [4]): 100%; Activity (Plutella xylostella [9]): 86%; Activity (Plutella xylostella [10]): 100%; Activity (Plutella xylostella [11]): 29%; Activity (Plutella xylostella [13]): 100%
CNC(=O)c1cc(Cl)cc(C)c1NC(=O)c1cc(Br)nn1-c1ncccc1Cl [CHLORANTRANILIPROLE]	100%	100%	100%	100%	100%	100%	100%	Activity [16]: 44.3%; Activity (Plutella xylostella [4]): 100%; Activity [17]: 55.8%; Activity [18]: 63.4%; Activity [19]: 69.6%; Activity [20]: 74%; Activity [21]: 39.7%; LC50 (Plutella xylostella [7]): 0.0123 ng/mL (≈ 0.0255 nM); Activity (Plutella xylostella [9]): 100%; Activity [22]: 123%; Activity (Culex pipiens pallens [14]): 100%; Activity (Plutella xylostella [10]): 100%; Activity (Plutella xylostella [11]): 100%; Activity [23]: 89.6%; Activity (Culex pipiens pallens [15]): 100%; Activity (Plutella xylostella [13]): 100%
CCCCNC(=O)c1cc(Cl)cc(C)c1NC(=O)NC(=O)c1cc(C(F)(F)F)nn1-c1ncccc1Cl	40%							
CCCNC(=O)c1cccc(C)c1NC(=O)NC(=O)c1cc(C(F)(F)F)nn1-c1ncccc1Cl	60%							
Cc1cc(Cl)cc(C(=O)NC2CCCCC2)c1NC(=O)NC(=O)c1cc(C(F)(F)F)nn1-c1ncccc1Cl	0%							
Cc1cccc(C(=O)NC2CC2)c1NC(=O)NC(=O)c1cc(C(F)(F)F)nn1-c1ncccc1Cl	100%	80%						
Cc1cc(Br)cc(C(=O)NCc2ccccc2)c1NC(=S)NC(=O)c1cc(C(F)(F)F)nn1-c1ncccc1Cl	100%	100%			100%	100%	0%	Activity (Plutella xylostella [4]): 100%; LC50 (Plutella xylostella [7]): 0.65 ng/mL (≈ 0.997 nM); Activity (Plutella xylostella [9]): 100%; Activity (Plutella xylostella [10]): 100%; Activity (Plutella xylostella [11]): 57%; Activity (Plutella xylostella [13]): 100%
CNC(=O)c1cc(Cl)cc(C)c1NC(=S)NC(=O)c1cc(Br)nn1-c1ncccc1Cl	100%	100%	60%	50%	100%	100%	100%	Activity (Culex pipiens pallens [15]): 20%
Cc1cc(Br)cc(C(=O)NC(C)C)c1NC(=S)NC(=O)c1cc(Cl)nn1-c1ncccc1Cl	100%	80%	90%			40%		Activity (Culex pipiens pallens [14]): 20%; Activity (Culex pipiens pallens [15]): 60%
Cc1cc(Cl)cc(C(=O)NC2CCCCC2)c1NC(=S)NC(=O)c1cc(C(F)(F)F)nn1-c1ncccc1Cl	40%							Activity (Plutella xylostella [10]): 0%; Activity (Plutella xylostella [13]): 30%
Cc1cccc(C(=O)NCCC(C)C)c1NC(=S)NC(=O)c1cc(Br)nn1-c1ncccc1Cl	100%	30%	20%					
Cc1cc(Cl)cc(C(=O)NC(C)(C)C)c1NC(=O)NC(=O)c1cc(C(F)(F)F)nn1-c1ncccc1Cl	60%							
Cc1cc(Br)cc(C(=O)NC(C)C)c1NC(=S)NC(=O)c1cc(Br)nn1-c1ncccc1Cl	100%	100%	90%	0%	100%	100%	100%	Activity (Culex pipiens pallens [14]): 30%; Activity (Culex pipiens pallens [15]): 70%
CNC(=O)c1cc(Cl)cc(C)c1NC(=S)NC(=O)c1cc(C(F)(F)F)nn1-c1ncccc1Cl	100%	100%		50%	100%	100%	100%	Activity [24]: Active; Activity (Plutella xylostella [4]): 100%; Activity (Plutella xylostella [9]): 71%; Activity [22]: 112%; Activity (Plutella xylostella [10]): 100%; Activity (Plutella xylostella [11]): 43%; inhibition [25]: inactive; Activity (Plutella xylostella [13]): 100%
Cc1cc(Cl)cc(C(=O)NC(C)C)c1NC(=O)NC(=O)c1cc(C(F)(F)F)nn1-c1ncccc1Cl	70%							
